In ChEMBL document CHEMBL1124340, “Acyclic analogues of 3'-azido-3'-deoxythymidine as potential antiviral agents. Nucleoside synthesis by Michael addition” (J Med Chem, 1989):
The source made the active and inactive calls. No cut-off for these calls is given here.

How the values were obtained:
[1] = test system: Vero; test: In vitro inhibitory activity against HSV-1 in vero cells of african green monkey at concentration 100 uM; Inactive; assay type: functional, cell-based; conditions: Chlorocebus sabaeus
[2] = test system: Vero; test: In vitro inhibitory activity against HSV-2 in vero cells of african green monkey at concentration 100 uM; Inactive; assay type: functional, cell-based; conditions: Chlorocebus sabaeus
[3] = Toxicity in Vero (African green monkey) cells at concentration 100 uM; compound found nontoxic; conditions: chlorocebus aethiops, in vitro
[4] = species on record: Homo sapiens; test: In vitro inhibitory activity against HIV-1 in human peripheral blood mononuclear cells at concentration 100 uM; Inactive; assay type: functional
How it was run: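 Mitogen-stimulated PBM cells, three days old (10⁶ cells/mL), came from hepatitis- and HIV-1-seronegative donors. They were infected with HIV-1 strain LAV at about 100 TCID₅₀/mL. Compounds were added about 45 min post-infection and tested up to 100 μM. On day 5 the supernatant was clarified, virus pelleted, and reverse transcriptase activity measured. Cells came from three donors.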

[5] = test system: Vero; test: In vitro inhibitory activity against HSV-1 in vero cells in african green monkey at concentration 100 uM; Inactive; assay type: functional, cell-based; conditions: Chlorocebus sabaeus
[6] = test system: Vero; test: In vitro inhibitory activity against HSV-2 in vero cells in african green monkey at concentration 100 uM; Inactive; assay type: functional, cell-based; conditions: Chlorocebus sabaeus
[7] = Toxicity in Vero (African green monkey) cells at concentration 100 uM; compound found nontoxic; conditions: chlorocebus aethiops, in vitro; remark: listed apart in the source
[8] = test system: Vero; test: In vitro inhibitory activity against HSV-1 in Vero (African green monkey) cells at concentration 100 uM; Inactive; conditions: Chlorocebus sabaeus
[9] = test system: Vero; test: In vitro inhibitory activity against HSV-2 in Vero (African green monkey) cells at concentration 100 uM; Inactive; conditions: Chlorocebus sabaeus
[10] = test system: Vero; test: In vitro inhibitory activity against HSV-1 in vero cells in african green monkey at concentration 100 uM; IA is inactive.; assay type: functional, cell-based; conditions: Chlorocebus sabaeus
[11] = test system: Vero; test: In vitro inhibitory activity against HSV-2 in vero cells of african green monkey at concentration 100 uM; IA is inactive.; assay type: functional, cell-based; conditions: Chlorocebus sabaeus
[12] = Toxicity in Vero (African green monkey) cells at concentration 100 uM; compound was found nontoxic; conditions: chlorocebus aethiops, in vitro

Structure (SMILES)	Activity [1]	Activity [2]	Toxicity [3]	Activity [4]	Activity [5]	Activity [6]	Toxicity [7]	Activity [8]	Activity [9]	Activity [10]	Activity [11]	Toxicity [12]
COC(=O)/C=C/n1cc(C)c(=O)[nH]c1=O	inactive	inactive	Non-toxic	–	–	–	–	–	–	–	–	–
COC(=O)CC(SCCO)n1cc(C)c(=O)[nH]c1=O (stereo not drawn)	inactive	inactive	Non-toxic	–	–	–	–	–	–	–	–	–
Cc1cn(C(CCO)OCCO)c(=O)[nH]c1=O (stereo not drawn)	–	–	–	inactive	inactive	inactive	Non-toxic	inactive	inactive	–	–	–
COC(=O)COC(CC(=O)OC)n1cc(C)c(=O)[nH]c1=O (stereo not drawn)	–	–	–	inactive	inactive	inactive	Non-toxic	inactive	inactive	–	–	–
Cc1cn(C(CCN=[N+]=[N-])OCCO)c(=O)[nH]c1=O (stereo not drawn)	–	–	–	inactive	inactive	inactive	Non-toxic	inactive	inactive	–	–	–
Cc1cn(C(CCO)SCCO)c(=O)[nH]c1=O (stereo not drawn)	–	–	–	inactive	–	–	–	–	–	No activity	No activity	Non-toxic
